# ChEMBL document CHEMBL3044834, “Novel protoporphyrinogen oxidase inhibitors: 3H-pyrazolo[3,4-d][1,2,3]triazin-4-one derivatives” (J Agric Food Chem, 2008)
# Tested on: Amaranthus retroflexus
# Assay: Herbicidal activity against Amaranthus retroflexus assessed as inhibition of fresh weed plant weight at 1500 g/ha using post-emergence treatment protocol
# Assay type: functional
# In short: (§1)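 Test compounds made up as emulsions by dissolving in 100 µL N,N-dimethylformamide, then adding a little Tween 20 and water. For post-emergence, weed seedlings at one leaf and one stem were sprayed at the same rates as the pre-emergence test. Fresh weight was recorded 15 days after treatment and expressed as percent inhibition versus controls. All treatments were run in triplicate.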
row,SMILES,inhibition at 1500 g/ha [%]
1,C#CCN1C(=O)COc2cc(F)c(-n3nnc4c(cnn4C)c3=O)cc21,71.8

# Tested on: Amaranthus retroflexus
# Assay: Herbicidal activity against Amaranthus retroflexus assessed as inhibition of fresh weed plant weight at 187.5 g/ha using pre-emergence treatment protocol
# Assay type: functional
row,SMILES,inhibition at 187.5 g/ha [%]
1,C#CCN1C(=O)COc2cc(F)c(-n3nnc4c(cnn4C)c3=O)cc21,66

# Tested on: Amaranthus retroflexus
# Assay: Herbicidal activity against Amaranthus retroflexus assessed as inhibition of fresh weed plant weight at 750 g/ha using pre-emergence treatment protocol
# Assay type: functional
# In short: as §1
row,SMILES,inhibition at 750 g/ha [%]
1,C#CCN1C(=O)COc2cc(F)c(-n3nnc4c(cnn4C)c3=O)cc21,100

# Tested on: Brassica rapa subsp. oleifera
# Assay: Herbicidal activity against Brassica rapa subsp. oleifera assessed as inhibition of fresh weed plant weight at 93.75 g/ha using pre-emergence treatment protocol
# Assay type: functional
row,SMILES,inhibition at 93.75 g/ha [%]
1,C#CCN1C(=O)COc2cc(F)c(-n3nnc4c(cnn4C)c3=O)cc21,47.3

# Tested on: Echinochloa crus-galli
# Assay: Herbicidal activity against Echinochloa crus-galli (barnyard grass) assessed as inhibition of fresh weed plant weight at 1500 g/ha using post-emergence treatment protocol
# Assay type: functional
# In short: as §1
row,SMILES,inhibition at 1500 g/ha [%]
1,C#CCN1C(=O)COc2cc(F)c(-n3nnc4c(cnn4C)c3=O)cc21,58.4

# Tested on: Brassica rapa subsp. oleifera
# Assay: Herbicidal activity against Brassica rapa subsp. oleifera assessed as inhibition of fresh weed plant weight at 1500 g/ha using pre-emergence treatment protocol
# Assay type: functional
row,SMILES,inhibition at 1500 g/ha [%]
1,C#CCN1C(=O)COc2cc(F)c(-n3nnc4c(cnn4C)c3=O)cc21,98.8

# Tested on: Echinochloa crus-galli
# Assay: Herbicidal activity against Echinochloa crus-galli (barnyard grass) assessed as inhibition of fresh weed plant weight at 750 g/ha using pre-emergence treatment protocol
# Assay type: functional
row,SMILES,inhibition at 750 g/ha [%]
1,C#CCN1C(=O)COc2cc(F)c(-n3nnc4c(cnn4C)c3=O)cc21,100

# Tested on: Digitaria sanguinalis
# Assay: Herbicidal activity against Digitaria sanguinalis (hairy crabgrass) assessed as inhibition of fresh weed plant weight at 750 g/ha using pre-emergence treatment protocol
# Assay type: functional
row,SMILES,inhibition at 750 g/ha [%]
1,C#CCN1C(=O)COc2cc(F)c(-n3nnc4c(cnn4C)c3=O)cc21,100

# Tested on: Amaranthus retroflexus
# Assay: Herbicidal activity against Amaranthus retroflexus assessed as inhibition of fresh weed plant weight at 375 g/ha using pre-emergence treatment protocol
# Assay type: functional
row,SMILES,inhibition at 375 g/ha [%]
1,C#CCN1C(=O)COc2cc(F)c(-n3nnc4c(cnn4C)c3=O)cc21,96.3

# Tested on: Brassica rapa subsp. oleifera
# Assay: Herbicidal activity against Brassica rapa subsp. oleifera assessed as inhibition of fresh weed plant weight at 1500 g/ha using post-emergence treatment protocol
# Assay type: functional
# In short: as §1
row,SMILES,inhibition at 1500 g/ha [%]
1,C#CCN1C(=O)COc2cc(F)c(-n3nnc4c(cnn4C)c3=O)cc21,45.6

# Tested on: Echinochloa crus-galli
# Assay: Herbicidal activity against Echinochloa crus-galli (barnyard grass) assessed as inhibition of fresh weed plant weight at 93.75 g/ha using pre-emergence treatment protocol
# Assay type: functional
row,SMILES,inhibition at 93.75 g/ha [%]
1,C#CCN1C(=O)COc2cc(F)c(-n3nnc4c(cnn4C)c3=O)cc21,47.1

# Tested on: Echinochloa crus-galli
# Assay: Herbicidal activity against Echinochloa crus-galli (barnyard grass) assessed as inhibition of fresh weed plant weight at 187.5 g/ha using pre-emergence treatment protocol
# Assay type: functional
# In short: as §1
row,SMILES,inhibition at 187.5 g/ha [%]
1,C#CCN1C(=O)COc2cc(F)c(-n3nnc4c(cnn4C)c3=O)cc21,48.4

# Tested on: Brassica rapa subsp. oleifera
# Assay: Herbicidal activity against Brassica rapa subsp. oleifera assessed as inhibition of fresh weed plant weight at 375 g/ha using pre-emergence treatment protocol
# Assay type: functional
row,SMILES,inhibition at 375 g/ha [%]
1,C#CCN1C(=O)COc2cc(F)c(-n3nnc4c(cnn4C)c3=O)cc21,95.6

# Tested on: Digitaria sanguinalis
# Assay: Herbicidal activity against Digitaria sanguinalis (hairy crabgrass) assessed as inhibition of fresh weed plant weight at 93.75 g/ha using pre-emergence treatment protocol
# Assay type: functional
row,SMILES,inhibition at 93.75 g/ha [%]
1,C#CCN1C(=O)COc2cc(F)c(-n3nnc4c(cnn4C)c3=O)cc21,26.8

# Tested on: Digitaria sanguinalis
# Assay: Herbicidal activity against Digitaria sanguinalis (hairy crabgrass) assessed as inhibition of fresh weed plant weight at 375 g/ha using pre-emergence treatment protocol
# Assay type: functional
row,SMILES,inhibition at 375 g/ha [%]
1,C#CCN1C(=O)COc2cc(F)c(-n3nnc4c(cnn4C)c3=O)cc21,100

# Tested on: Digitaria sanguinalis
# Assay: Herbicidal activity against Digitaria sanguinalis (hairy crabgrass) assessed as inhibition of fresh weed plant weight at 1500 g/ha using pre-emergence treatment protocol
# Assay type: functional
row,SMILES,inhibition at 1500 g/ha [%]
1,C#CCN1C(=O)COc2cc(F)c(-n3nnc4c(cnn4C)c3=O)cc21,100

# Tested on: Amaranthus retroflexus
# Assay: Herbicidal activity against Amaranthus retroflexus assessed as inhibition of fresh weed plant weight at 1500 g/ha using pre-emergence treatment protocol
# Assay type: functional
row,SMILES,inhibition at 1500 g/ha [%]
1,C#CCN1C(=O)COc2cc(F)c(-n3nnc4c(cnn4C)c3=O)cc21,100

# Tested on: Digitaria sanguinalis
# Assay: Herbicidal activity against Digitaria sanguinalis (hairy crabgrass) assessed as inhibition of fresh weed plant weight at 1500 g/ha using post-emergence treatment protocol
# Assay type: functional
# In short: as §1
row,SMILES,inhibition at 1500 g/ha [%]
1,C#CCN1C(=O)COc2cc(F)c(-n3nnc4c(cnn4C)c3=O)cc21,39.2

# Tested on: Amaranthus retroflexus
# Assay: Herbicidal activity against Amaranthus retroflexus assessed as inhibition of fresh weed plant weight at 93.75 g/ha using pre-emergence treatment protocol
# Assay type: functional
row,SMILES,inhibition at 93.75 g/ha [%]
1,C#CCN1C(=O)COc2cc(F)c(-n3nnc4c(cnn4C)c3=O)cc21,60.2

# Tested on: Echinochloa crus-galli
# Assay: Herbicidal activity against Echinochloa crus-galli (barnyard grass) assessed as inhibition of fresh weed plant weight at 375 g/ha using pre-emergence treatment protocol
# Assay type: functional
# In short: as §1
row,SMILES,inhibition at 375 g/ha [%]
1,C#CCN1C(=O)COc2cc(F)c(-n3nnc4c(cnn4C)c3=O)cc21,94.8

# Tested on: Brassica rapa subsp. oleifera
# Assay: Herbicidal activity against Brassica rapa subsp. oleifera assessed as inhibition of fresh weed plant weight at 750 g/ha using pre-emergence treatment protocol
# Assay type: functional
row,SMILES,inhibition at 750 g/ha [%]
1,C#CCN1C(=O)COc2cc(F)c(-n3nnc4c(cnn4C)c3=O)cc21,97.1

# Tested on: Echinochloa crus-galli
# Assay: Herbicidal activity against Echinochloa crus-galli (barnyard grass) assessed as inhibition of fresh weed plant weight at 1500 g/ha using pre-emergence treatment protocol
# Assay type: functional
row,SMILES,inhibition at 1500 g/ha [%]
1,C#CCN1C(=O)COc2cc(F)c(-n3nnc4c(cnn4C)c3=O)cc21,100

# Tested on: Brassica rapa subsp. oleifera
# Assay: Herbicidal activity against Brassica rapa subsp. oleifera assessed as inhibition of fresh weed plant weight at 187.5 g/ha using pre-emergence treatment protocol
# Assay type: functional
row,SMILES,inhibition at 187.5 g/ha [%]
1,C#CCN1C(=O)COc2cc(F)c(-n3nnc4c(cnn4C)c3=O)cc21,77.7

# Tested on: Digitaria sanguinalis
# Assay: Herbicidal activity against Digitaria sanguinalis (hairy crabgrass) assessed as inhibition of fresh weed plant weight at 187.5 g/ha using pre-emergence treatment protocol
# Assay type: functional
row,SMILES,inhibition at 187.5 g/ha [%]
1,C#CCN1C(=O)COc2cc(F)c(-n3nnc4c(cnn4C)c3=O)cc21,80
